The record followed here is PubChem BioAssay.

In experiment [1] the target is Pantothenate synthetase (Mycobacterium tuberculosis (strain ATCC 25618 / H37Rv)) (UniProt P9WIL5). Nature of the experiment: Coupled enzyme confirmation of inhibitors against recombinant Mtb PanC (AID 375).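 Further: 0% = full reaction with vehicle and 100% = no enzyme background.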 The settings on record: coupled enzyme assay; at 10 µM, stronger effect = higher value.
A short description of experiment [2]: Her2 expression decrease, cell viability multiplex – SKBR3 breast tumor cells, AlphaScreen, ATP viability, primary screen (AID 461;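 active means Her2 level under about 52% in both replicate screens, with viability over 70% of control, limit read from the data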;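 on Her2 level: lower value means less Her2 protein in the cells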;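 on viability: percent of carrier control wells set as 100% viability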). The settings on record: SKBR3 Her2 protein level, 18-24 h, measured here: SKBR3 viability, ATP luminescence, at 10 µM. (Bead proximity is the source of the signal in Alpha formats.)
Experiment [3] has as its target Receptor tyrosine-protein kinase erbB-2 (Homo sapiens) (UniProt P04626). The description is as above. The settings on record: 18-24 h, at 10 µM, stronger effect = lower value.
Experiment [4] is described as follows: reduced viability of SK-BR-3 breast cancer cells – cell-based, 24 h, human, pilot screen (AID 572;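 active means viability at or below 10% of carrier control in both of two separate runs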;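 further: compound exposure lasted between 18 and 24 h rather than exactly 24 h; 100% = carrier-treated control wells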). The settings on record: SK-BR-3 viability, CellTiter-Glo luminescence, at 10 µM, stronger effect = lower value. In general terms: Cellular ATP, detected with luciferase, serves as a proxy for viable cell number.
The nature of experiment [5]: HUVEC growth inhibition – cell-based, human, primary screen (AID 575;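 active means viability at or below 30% in both replicate assays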;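 further: 100% = median of untreated cell wells with 0.1% DMSO on each plate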). The settings on record: HUVEC proliferation, CellTiter-Glo luminescence, 72 h; at 10 µM; stronger effect = lower value. The essentials:
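Assay system: primary human umbilical vein endothelial cells / Buffer or medium: endothelial basal medium with 2% FBS plus growth supplements / Compound dosing: one dose, 10 µM final, 0.1% DMSO / Timing: 72 h treatment at 37 °C / Signal: CTG luminescence / Benchmarks: 32 DMSO-only cell-control wells (high), 32 MePR drug-control wells (low) per plate / Plate: collagen-coated 384-well format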

Experiment [6] in a line: H69AR cell proliferation blockers – human, duplicate replicates, primary screen (AID 580;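 active means viability at or under a set limit in both replicates, limit being median viability minus 3 SD, cut at about 48% in these data, passing the limit was not always enough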;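 further: 100% = mean luminescence of untreated wells and 0% = no signal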). The settings on record: H69AR lung tumor cells viability, ATP luminescence, 72 h; at 10 µM; stronger effect = lower value.
Experiment [7] in a line: MRP1 drug-resistance reversers in H69AR cells – cell-based, doxorubicin co-treatment, pilot screen (AID 601;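 active means viability loss from added drug above about 55%, and viability with drug at most 40%, in both replicates, limit read from the data, passing the limit was not always enough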). The settings on record: CellTiter-Glo, 72 h, at 10 µM; for differential viability (reversal): stronger effect = higher value.
A short description of experiment [8]: yeast transport mutant growth inhibition pilot in 384-well plates, post-Golgi transport modulator project (AID 636; in the data active means inhibition above about 31%). The settings on record: absorbance 615 nm, about 18 h, stronger effect = higher value.
The nature of experiment [9]: growth suppression of yeast trafficking mutant, preliminary HTS, modulators of trafficking downstream of Golgi apparatus project, 1536-format plate, OD 615 nm (AID 637; in the data active means inhibition above about 30%). The settings on record: yeast transport mutant growth, absorbance 615 nm, 18 h; stronger effect = higher value.
Where [10] appears, read: H69AR cells + 2 uM doxorubicin, measured here: viability with 2 uM doxorubicin, stronger effect = lower value.
[11] abbreviates: H69AR cells, compound alone cytotoxicity.

Calls of active or inactive are those of the source. Unless noted, how the calls were made is not given here.

Pantothenate synthetase (Mycobacterium tuberculosis (strain ATCC 25618 / H37Rv)), sequence (P9WIL5 whole entry, looked up): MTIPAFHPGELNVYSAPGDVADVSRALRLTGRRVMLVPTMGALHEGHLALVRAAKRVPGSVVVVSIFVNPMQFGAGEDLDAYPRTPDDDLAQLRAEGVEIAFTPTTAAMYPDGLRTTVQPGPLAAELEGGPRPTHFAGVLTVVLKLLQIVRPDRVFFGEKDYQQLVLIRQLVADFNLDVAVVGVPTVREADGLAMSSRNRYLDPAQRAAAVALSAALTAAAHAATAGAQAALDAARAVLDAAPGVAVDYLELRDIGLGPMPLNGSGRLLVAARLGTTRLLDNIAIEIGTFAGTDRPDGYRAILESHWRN
Receptor tyrosine-protein kinase erbB-2 (Homo sapiens), sequence (P04626 whole entry, looked up): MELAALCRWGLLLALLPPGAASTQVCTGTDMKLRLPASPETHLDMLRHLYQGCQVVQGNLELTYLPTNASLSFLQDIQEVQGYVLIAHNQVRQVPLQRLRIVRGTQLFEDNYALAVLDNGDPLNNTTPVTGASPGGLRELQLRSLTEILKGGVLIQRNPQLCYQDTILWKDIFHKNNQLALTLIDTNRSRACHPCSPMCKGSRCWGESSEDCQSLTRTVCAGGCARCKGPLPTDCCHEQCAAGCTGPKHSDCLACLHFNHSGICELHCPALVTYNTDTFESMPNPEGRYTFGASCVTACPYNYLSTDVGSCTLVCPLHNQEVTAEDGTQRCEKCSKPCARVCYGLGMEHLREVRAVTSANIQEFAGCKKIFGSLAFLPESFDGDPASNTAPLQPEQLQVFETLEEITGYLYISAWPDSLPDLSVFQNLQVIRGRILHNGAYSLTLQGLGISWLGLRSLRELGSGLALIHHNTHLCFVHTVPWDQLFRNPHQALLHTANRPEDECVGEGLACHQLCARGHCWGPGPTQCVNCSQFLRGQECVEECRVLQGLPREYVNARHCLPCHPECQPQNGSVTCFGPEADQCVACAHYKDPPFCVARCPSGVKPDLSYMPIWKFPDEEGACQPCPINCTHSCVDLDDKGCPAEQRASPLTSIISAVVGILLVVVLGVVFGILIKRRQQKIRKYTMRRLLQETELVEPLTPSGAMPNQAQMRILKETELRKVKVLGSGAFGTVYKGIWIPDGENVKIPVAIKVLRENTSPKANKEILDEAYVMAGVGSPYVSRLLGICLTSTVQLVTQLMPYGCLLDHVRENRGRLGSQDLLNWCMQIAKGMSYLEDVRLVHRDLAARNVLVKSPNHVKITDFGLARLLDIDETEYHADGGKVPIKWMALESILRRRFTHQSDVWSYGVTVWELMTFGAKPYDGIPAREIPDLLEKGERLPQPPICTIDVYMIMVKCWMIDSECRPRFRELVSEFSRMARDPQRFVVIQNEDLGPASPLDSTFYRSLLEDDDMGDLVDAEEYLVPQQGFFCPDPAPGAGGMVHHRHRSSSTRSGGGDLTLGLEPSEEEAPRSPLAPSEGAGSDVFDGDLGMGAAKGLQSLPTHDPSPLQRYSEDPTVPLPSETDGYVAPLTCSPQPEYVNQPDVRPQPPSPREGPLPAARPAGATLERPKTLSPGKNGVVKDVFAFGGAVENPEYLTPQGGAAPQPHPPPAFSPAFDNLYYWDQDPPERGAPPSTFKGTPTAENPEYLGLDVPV

As a reminder, the inhibition is the relative decrease from the control value, in per cent. As to `CCOC(=O)c1ccc(-c2c(C(=O)OCC)oc3cc(O)c(CC)cc3c2=O)o1`, the inhibition in experiment [1] was 3% (inactive).

Consider `Cc1cccc(OCc2nc(C#N)c(NCCN(C)C)o2)c1`, for which the inhibition in experiment [1] was 1% (inactive).

On to `CNC(=O)c1ccsc1NC(=O)CN1C(=O)CCC1=O`, for which, in experiment [1], the inhibition was 0% (inactive).

`CC(=O)O[C@@]12CO[C@@H]1C[C@H](O)[C@@]1(C)C(=O)[C@H](O)C3=C(C)[C@@H](OC(=O)[C@H](O)[C@@H](NC(=O)OC(C)(C)C)c4ccccc4)C[C@](O)([C@@H](OC(=O)c4ccccc4)[C@H]21)C3(C)C`: in [1], the inhibition was 0% (inactive).

For orientation: viability means a read-out of living cells in per cent, often relative to untreated cells. In the case of `CC(C)N(CCC(C(N)=O)(c1ccccc1)c1ccccn1)C(C)C` (stereo not drawn), the inhibition in experiment [1] is 0% (inactive). Also, the viability in experiment [2] is 85%; in experiment [4] it was 85% (inactive); in experiment [5], 121% (inactive); in [6], 91.8% (inactive); in experiment [7] (setting [10]), 108%; in experiment [7] (setting [11]), 91.8%. Moreover, in experiment [3], the Her2 level was 114% (inactive). Also, in experiment [7] (H69AR cells + 2 uM doxorubicin), the differential viability (reversal) is -15.8% (inactive).

For `OC[C@H]1O[C@@H](n2cnc3c(Nc4ccccc4)ncnc32)[C@H](O)[C@@H]1O`, the inhibition in [1] was 1% (inactive).

Turning to `COCCOC(=O)C1=C(N)Oc2c(c(=O)oc3ccccc23)C1c1ccncc1` (stereo not drawn), the values for the inhibition in experiment [1], in experiment [8] and in experiment [9] were 10% (inactive), -2.76% (inactive) and -2.22% (inactive), respectively. The viability in [2] is 122%; in experiment [4] it was 122% (inactive); in experiment [5], 98.5% (inactive); in experiment [6] it was 92% (inactive); in experiment [7] (setting [10]), 87.7%; in experiment [7] (setting [11]), 92%. Also, the Her2 level in experiment [3] is 72% (inactive). In addition, the differential viability (reversal) in [7] (H69AR cells + 2 uM doxorubicin) was 4.34% (inactive).

Regarding `Cc1ccc(-n2c(O)c(C=NCCN3CCOCC3)c(=O)[nH]c2=O)cc1`, the inhibition is 3% (inactive) in experiment [1], -5.2% (inactive) in experiment [8] and 2.26% (inactive) in experiment [9]. The viability in experiment [2] is 124%; in experiment [4], 124% (inactive); in [5], 93.4% (inactive); in [6] it was 102% (inactive); in [7] (setting [10]) it was 93.5%; in [7] (setting [11]) it was 102%. For the same compound, the Her2 level in experiment [3] is 96.5% (inactive). In addition, the differential viability (reversal) in experiment [7] (H69AR cells + 2 uM doxorubicin) was 8.65% (inactive).

On to `C[N+]1(C)CCc2cc3c(cc2[C@H]1[C@@H]1OC(=O)c2c1ccc1c2OCO1)OCO3`, for which the inhibition in experiment [1] is 0% (inactive). The viability in experiment [2] is 89.5%; in [4], 89.5% (inactive); in experiment [5] it was 87.1% (inactive); in experiment [6] it was 113% (inactive); in experiment [7] (setting [10]), 105%; in experiment [7] (setting [11]) it was 113%. The Her2 level in [3] was 102% (inactive). Further, the differential viability (reversal) in [7] (H69AR cells + 2 uM doxorubicin) is 7.33% (inactive).

For `COc1ccc(CN2CCN(C(=O)Cc3ccccc3)CC2)c(OC)c1`, the inhibition was 0% (inactive) in experiment [1], -6.08% (inactive) in experiment [8] and 1.59% (inactive) in [9]. Further, the viability in experiment [2] was 93%; in experiment [4], 93% (inactive); in experiment [5], 89.9% (inactive); in [6] it was 97.3% (inactive); in experiment [7] (setting [10]), 87.4%; in experiment [7] (setting [11]) it was 97.3%. The Her2 level in experiment [3] was 90% (inactive). Besides, the differential viability (reversal) in experiment [7] (H69AR cells + 2 uM doxorubicin) was 9.87% (inactive).

In the case of `O=C(NC1(C(F)(F)F)Oc2ccc(Cl)cc2O1)N1CCC2(CC1)OCCO2` (stereo not drawn), the inhibition is 1% (inactive) in experiment [1], -2.47% (inactive) in [8] and -5.56% (inactive) in [9]. In addition, the viability in experiment [2] is 91.5%; in experiment [4] it was 91.5% (inactive); in [5], 58.5% (inactive); in [6] it was 27.9% (active); in experiment [7] (setting [10]), 51.7%; in [7] (setting [11]) it was 27.9%. Further, the Her2 level in experiment [3] was 87.5% (inactive). Besides, the differential viability (reversal) in experiment [7] (H69AR cells + 2 uM doxorubicin) is -23.8% (inactive).

As to `c1cncc(CNC2=NCCCCC2)c1`, the inhibition in [1] is 1% (inactive); in [8] it was -0.78% (inactive); in experiment [9], -4.92% (inactive). The viability was 80.5% in experiment [2]; 80.5% (inactive) in experiment [4]; 96.6% (inactive) in experiment [5]; 97.4% (inactive) in experiment [6]; 91.3% in experiment [7] (setting [10]); 97.4% in [7] (setting [11]). In experiment [3], the Her2 level is 106% (inactive). In addition, the differential viability (reversal) in [7] (H69AR cells + 2 uM doxorubicin) is 6.13% (inactive).

Take `Cc1ccc(OCC(=O)NCCN2CCN(C(=O)COc3ccc(C)cc3)CC2)cc1`: the inhibition in [1] was 0% (inactive); in experiment [8], -1.76% (inactive); in experiment [9], -5.56% (inactive). The viability in experiment [2] is 124%; in [4] it was 124% (inactive); in experiment [5], 88.5% (inactive); in experiment [6] it was 95.2% (inactive); in [7] (setting [10]) it was 93.9%; in [7] (setting [11]) it was 95.2%. Further, the Her2 level in experiment [3] is 106% (inactive). Moreover, the differential viability (reversal) in experiment [7] (H69AR cells + 2 uM doxorubicin) is 1.29% (inactive).

For the compound `COc1ccc(OC)c([C@@H](O)[C@H](C)NC(C)(C)C)c1`, the inhibition in experiment [1] is 6% (inactive). Further, the viability is 100% in experiment [2]; 100% (inactive) in experiment [4]; 92.3% (inactive) in [5]; 97.5% (inactive) in experiment [6]; 98.5% in [7] (setting [10]); 97.5% in experiment [7] (setting [11]). Besides, in [3], the Her2 level was 120% (inactive). Besides, the differential viability (reversal) in experiment [7] (H69AR cells + 2 uM doxorubicin) is -0.98% (inactive).

As for `CCCCCCC(N)CC(=O)O` (stereo not drawn), the inhibition in experiment [1] is 0% (inactive); in [8] it was -1.69% (inactive); in [9], -8.17% (inactive). The viability in [2] is 106%; in experiment [4], 106% (inactive); in [5] it was 95.1% (inactive); in [6] it was 94.8% (inactive); in [7] (setting [10]) it was 89.6%; in [7] (setting [11]), 94.8%. Moreover, the Her2 level in [3] is 122% (inactive). Further, in [7] (H69AR cells + 2 uM doxorubicin), the differential viability (reversal) was 5.24% (inactive).

Take `CC1=C(C(=O)N2CCC3(CC2)OCCO3)C2(CCC(C)CC2)OC1=O` (stereo not drawn): the inhibition is 0% (inactive) in [1], -0.77% (inactive) in experiment [8] and 0.17% (inactive) in experiment [9]. Moreover, the viability in [2] is 92.5%; in experiment [4], 92.5% (inactive); in experiment [5], 101% (inactive); in [6], 98.4% (inactive); in experiment [7] (setting [10]), 103%; in [7] (setting [11]) it was 98.4%. Further, in experiment [3], the Her2 level was 102% (inactive). The differential viability (reversal) in [7] (H69AR cells + 2 uM doxorubicin) was -4.92% (inactive).

On to `CCCCn1c(O)c(C(CC)=Nc2cccc(C(=O)O)c2)c(=O)[nH]c1=O`, for which the results for the inhibition in [1], in experiment [8] and in [9] were 0% (inactive), -2.67% (inactive) and -4.13% (inactive), respectively. For the same compound, the viability in experiment [2] is 97.5%; in [4], 97.5% (inactive); in experiment [5] it was 96.9% (inactive); in [6] it was 102% (inactive); in [7] (setting [10]), 92.6%; in experiment [7] (setting [11]) it was 102%. The Her2 level in experiment [3] was 92% (inactive). Besides, the differential viability (reversal) in [7] (H69AR cells + 2 uM doxorubicin) was 9.65% (inactive).

In the case of `Cn1c(C(=O)N2CCC3(CC2)OCCO3)cc2c(=O)n(C)c3ccccc3c21`, the inhibition is 0% (inactive) in experiment [1], -3.82% (inactive) in experiment [8] and -5.45% (inactive) in [9]. Also, the viability in experiment [2] is 108%; in [4], 108% (inactive); in experiment [5], 80.2% (inactive); in experiment [6] it was 80.6% (inactive); in [7] (setting [10]) it was 86.4%; in [7] (setting [11]), 80.6%. Moreover, in experiment [3], the Her2 level is 82.5% (inactive). Further, the differential viability (reversal) in [7] (H69AR cells + 2 uM doxorubicin) is -5.79% (inactive).

As for `CC(=NCc1cccnc1)c1c(O)n(Cc2ccccc2)c(=O)[nH]c1=O`, the results for the inhibition in experiment [1], in experiment [8] and in experiment [9] were 1% (inactive), -0.27% (inactive) and 2.95% (inactive), respectively. The viability was 91.5% in experiment [2]; 91.5% (inactive) in [4]; 92.6% (inactive) in experiment [5]; 93.5% (inactive) in experiment [6]; 98.3% in [7] (setting [10]); 93.5% in experiment [7] (setting [11]). Also, the Her2 level in [3] was 90.5% (inactive). In [7] (H69AR cells + 2 uM doxorubicin), the differential viability (reversal) is -4.79% (inactive).
